Experimental data as given in article PMC6096382 (Theranostics, 2018).

Tested on: human sural nerve
Type: binding
Settings: topical 100 µM on human nerve sections from multiple patients
Summary of the method: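 Human peripheral nerve from nerve-resection patients, cut as 10 µm unfixed sections, humidified 30 min. Test compound in 0.5X HBSS applied topically and incubated 30 min in a humidified chamber. Carboxyfluorescein served as the free-dye control. Sections were washed twice with 0.5X HBSS and once with PBS, then coverslipped and imaged at once on a dissecting scope or confocal (488 nm excitation, 515/25 nm emission, 10x air objective).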

binding of free dye control to human nerve: only weak non-specific binding
Substance: carboxyfluorescein
